Assay outcomes from PubChem BioAssay.
RGS4 act = RGS4 potentiators or activators, primary screen, cell-based, HEK293 M3R inducible RGS4, calcium flux; carbachol calcium flux Fluo4; active compounds read low; B-score at 10 µM; hit rate 0.92% among 310,000;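 active = B-score of the integrated calcium signal more than 4 SD below the library mean, with starting fluorescence not abnormally high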;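 also: negative B-score means reduced calcium response which marks RGS4 activation or potentiation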
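Test system: HEK293 cells with stable M3R and inducible RGS4; also added: carbachol at ECmax as muscarinic agonist stimulus; schedule: dye loading 30 min 37 °C, buffer rest 30 min RT; technique: kinetic calcium fluorescence imaging with Fluo4-AM dye, 2 µM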
MrgX1 antagonist = antagonists of human MrgX1 receptor, primary screen, HEK293 cells, Fluo-4 calcium flux; BAM8-22 antagonism; active compounds read low; B-score at 10 µM; hit rate 1.3% among 310,000;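 active = calcium-response B-score plate-corrected more than 3 library SD below zero, starting fluorescence within 5 deviations, no agonist response on first addition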;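 also: peak minus trough fluorescence over baseline after final BAM8-22 challenge near maximal dose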
Target sequence (Q96LB2 whole entry, looked up): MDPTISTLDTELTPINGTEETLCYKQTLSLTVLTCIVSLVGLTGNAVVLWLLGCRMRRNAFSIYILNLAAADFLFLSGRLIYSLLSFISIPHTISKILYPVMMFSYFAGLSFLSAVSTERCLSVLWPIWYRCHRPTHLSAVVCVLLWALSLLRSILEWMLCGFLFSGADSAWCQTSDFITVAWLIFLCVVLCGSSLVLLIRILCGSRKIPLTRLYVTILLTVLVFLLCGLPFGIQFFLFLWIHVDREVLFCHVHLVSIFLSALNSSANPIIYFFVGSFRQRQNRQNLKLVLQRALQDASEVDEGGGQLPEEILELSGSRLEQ
MrgX1 allo act = positive allosteric modulators of MrgX1, primary screen, HEK293 cells, Fluo-4 calcium flux; hit rate 0.63% among 310,000; Mas-related G-protein coupled receptor member X1 (Homo sapiens), Q96LB2; B-score at 10 µM; AID 588675, 2011; FDSS; active compounds read high;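 active = plate-corrected calcium response at least 3 library SD above typical, normal starting fluorescence, not activating the receptor alone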;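 also: compound read alongside a low EC10 to EC30 dose of BAM8-22 agonist; peak minus trough fluorescence over baseline measured at the second addition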
RGS4 block = RGS4 inhibitors, primary screen, cell-based, HEK293 M3R inducible RGS4, calcium flux; Regulator of G-protein signaling 4 (Homo sapiens), P49798; B-score at 10 µM; hit rate 0.45% among 310,000; Fluo-4 calcium flux; active compounds read high; triggered by carbachol at its EC20;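 active = B-score, a plate-corrected calcium signal, over three deviations above library mean, with baseline fluorescence within five deviations of library mean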;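 also: RGS4 expression induced by doxycycline in cells with stable M3 receptor; B-score is computed from the integrated fluorescence ratio over baseline after carbachol; higher B-score means a larger calcium signal and so more RGS4 inhibition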
Target sequence (P49798 whole entry, looked up): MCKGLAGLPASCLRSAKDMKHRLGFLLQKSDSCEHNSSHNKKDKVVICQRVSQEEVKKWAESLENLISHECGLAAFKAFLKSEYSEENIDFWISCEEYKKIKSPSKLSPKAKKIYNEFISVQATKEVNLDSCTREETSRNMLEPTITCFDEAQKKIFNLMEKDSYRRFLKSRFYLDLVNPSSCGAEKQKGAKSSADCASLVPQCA
MrgX1 agonist = agonists of human MrgX1 receptor, primary screen, HEK293 cells, Fluo-4 calcium flux; Mas-related G-protein coupled receptor member X1 (Homo sapiens), Q96LB2; Fluo-4 calcium fluorescence, agonist mode; active compounds read high; B-score at 10 µM; hit rate 0.44% among 310,000;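 active = calcium response B-score plate-corrected fluorescence ratio at least 3 library SD, with starting fluorescence B-score inside 5 SD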
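Test system: HEK293 cells stably expressing human MrgX1 receptor; amount: 15,000 cells per well; doses: compound delivered in addition one of three; times: overnight plating before 1 h dye loading; detection: Fluo-4 NW calcium-flux fluorescence, kinetic read; read-out basis: B-scored fluorescence response ratio; controls: positive and negative controls per plate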
MrgX1 ag reconf = MrgX1 receptor agonists, duplicate retest, confirmation, HEK293 cells, Fluo-4 calcium flux | shares compounds with MrgX1 agonist | Fluo-4 calcium fluorescence, FDSS | activation, % at 10 µM | hit rate 78% among 600;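 active = calcium signal rise, corrected for plate position, at least 3 library SD high, with starting brightness within 5 such deviations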
HEK293 Ca flux = nonspecific calcium signal in parental HEK293, confirmation, counter-screen for MrgX1 antagonist project, parental HEK293 cells, Fluo-4 calcium flux | fluorescence ratio F(max-min)/F0 at 10 µM | hit rate 2% among 4,000 | shares compounds with MrgX1 antagonist | Fluo-4 calcium fluorescence, FDSS;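 active = duplicate-averaged calcium fluorescence ratio at least three times the standard deviation of buffer wells, a nonspecific response in parental cells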
HEK293 Ca counter = calcium response in parental HEK293 cells, primary screen, counter-screen for MrgX1 allosteric activator project, cell-based, Fluo-4 calcium flux, duplicate. Fluo-4 fluorescence ratio; active compounds read high. AID 624114, 2012. hit rate 0.4% among 4,000. shares compounds with MrgX1 antagonist. fluorescence ratio F(max-min)/F0 at 10 µM;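 active = calcium fluorescence ratio, averaged over duplicates, at least 3 SD of the buffer-well ratio, meaning a nonspecific response in receptor-free cells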;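 also: untransfected parental HEK293 lacking MrgX1 used as counterscreen for MrgX1 allosteric activators; fluorescence change taken during the second addition on a kinetic imager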
HEK293 Ca cntr2 = calcium response in parental HEK293 cells, primary screen, counter-screen for MrgX1 agonist project, cell-based, Fluo-4 calcium flux, duplicate, agonist mode; shares compounds with MrgX1 antagonist; Fluo-4 calcium fluorescence (FDSS); active compounds read high; fluorescence ratio F(max-min)/F0 at 10 µM; hit rate 8.7% among 4,000;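 active = calcium fluorescence ratio at least three times the spread of buffer wells, meaning a non-specific response in parental cells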
Hits are given with their value. Compounds with a hit are over-represented: about 3.5% of the library has one in this group of screens.

Results for COc1ccc(C(=O)NNC(=S)NC(=O)c2ccc(OC)cc2)cc1 ?
RGS4 act: inactive; MrgX1 antagonist: inactive; MrgX1 allo act: inactive; RGS4 block: inactive; MrgX1 agonist: 81; MrgX1 ag reconf: 411%; HEK293 Ca flux: inactive; HEK293 Ca counter: inactive; HEK293 Ca cntr2: 97

Results for Cc1cc(C)nc(/N=C(\N)Nc2ccc(-c3ccccc3)cc2)n1 ?
RGS4 act: -7.1; MrgX1 antagonist: inactive; MrgX1 allo act: inactive; RGS4 block: inactive; MrgX1 agonist: 74; MrgX1 ag reconf: 300%; HEK293 Ca flux: inactive; HEK293 Ca counter: inactive; HEK293 Ca cntr2: inactive

What do the screens show for `Cc1ccccc1C(=O)NNC(=S)NC(=O)c1cccs1`?
RGS4 act: inactive; MrgX1 antagonist: inactive; MrgX1 allo act: inactive; RGS4 block: inactive; MrgX1 agonist: 79; MrgX1 ag reconf: 651%; HEK293 Ca flux: inactive; HEK293 Ca counter: inactive; HEK293 Ca cntr2: 130

How did COc1ccc(C(=O)NC(=S)NNC(=O)c2c(-c3ccccc3)noc2C)cc1OC do in these assays?
RGS4 act: inactive; MrgX1 antagonist: inactive; MrgX1 allo act: inactive; RGS4 block: inactive; MrgX1 agonist: 81; MrgX1 ag reconf: 222%; HEK293 Ca flux: inactive; HEK293 Ca counter: inactive; HEK293 Ca cntr2: 51

Results for Cc1c(-c2ccc(F)cc2)nc(N)c(C#N)c1-c1ccco1 ?
RGS4 act: inactive; MrgX1 antagonist: inactive; MrgX1 allo act: inactive; RGS4 block: inactive; MrgX1 agonist: inactive

Results for O=C(CN1C(=O)c2cccnc2Oc2ccc(Cl)cc21)NC1CCCC1 ?
RGS4 act: inactive; MrgX1 antagonist: inactive; MrgX1 allo act: inactive; RGS4 block: inactive; MrgX1 agonist: inactive

Results for O=C(NC1CCN(S(=O)(=O)c2ccc(Cl)c(F)c2)CC1)c1cccnc1 ?
RGS4 act: inactive; MrgX1 antagonist: inactive; MrgX1 allo act: inactive; RGS4 block: inactive; MrgX1 agonist: inactive

How did COc1ccc2nc(CCN(C)C(=O)C3CCC(=O)N(Cc4cccc(F)c4)C3)[nH]c2c1 (stereo not drawn) do in these assays?
RGS4 act: inactive; MrgX1 antagonist: inactive; MrgX1 allo act: inactive; RGS4 block: inactive; MrgX1 agonist: inactive

What do the screens show for `Cc1cccc(C(=O)NC(=S)NNC(=O)Cc2ccccc2)c1`?
RGS4 act: inactive; MrgX1 antagonist: inactive; MrgX1 allo act: inactive; RGS4 block: inactive; MrgX1 agonist: 119; MrgX1 ag reconf: 638%; HEK293 Ca flux: inactive; HEK293 Ca counter: inactive; HEK293 Ca cntr2: 137

Results for Cc1cccc(C(=O)NNC(=S)NC(=O)c2cccs2)c1 ?
RGS4 act: -7.1; MrgX1 antagonist: inactive; MrgX1 allo act: inactive; RGS4 block: inactive; MrgX1 agonist: 137; MrgX1 ag reconf: 647%; HEK293 Ca flux: inactive; HEK293 Ca counter: inactive; HEK293 Ca cntr2: 122

Results for Cc1cccc(C(=O)NC(=S)NNC(=O)c2ccccc2Cl)c1 ?
RGS4 act: inactive; MrgX1 antagonist: inactive; MrgX1 allo act: inactive; RGS4 block: inactive; MrgX1 agonist: 105; MrgX1 ag reconf: 776%; HEK293 Ca flux: inactive; HEK293 Ca counter: inactive; HEK293 Ca cntr2: 149

How did O=C1C[C@H]2[C@H](CO)[C@@H](OC(=O)c3ccc(-c4ccccc4)cc3)C[C@H]2O1 do in these assays?
RGS4 act: inactive; MrgX1 antagonist: inactive; MrgX1 allo act: inactive; RGS4 block: inactive; MrgX1 agonist: inactive

Results for Cc1ccc(Cn2c(N)nc3ccccc32)cc1 ?
RGS4 act: inactive; MrgX1 antagonist: inactive; MrgX1 allo act: inactive; RGS4 block: inactive; MrgX1 agonist: 30; MrgX1 ag reconf: 78%; HEK293 Ca flux: inactive; HEK293 Ca counter: inactive; HEK293 Ca cntr2: inactive

How did COc1ccc(C(=O)Nc2nc3cc4c(cc3s2)OCO4)c(OC)c1 do in these assays?
RGS4 act: inactive; MrgX1 antagonist: inactive; MrgX1 allo act: inactive; RGS4 block: inactive; MrgX1 agonist: inactive

Results for CSc1cccc(NC(=O)C2CCN(S(=O)(=O)c3ccc(F)cc3)CC2)c1 ?
RGS4 act: inactive; MrgX1 antagonist: inactive; MrgX1 allo act: inactive; RGS4 block: inactive; MrgX1 agonist: inactive

How did O=C(c1ccc(Cl)cc1)N1CCCOC1 do in these assays?
RGS4 act: inactive; MrgX1 antagonist: inactive; MrgX1 allo act: inactive; RGS4 block: inactive; MrgX1 agonist: 50; MrgX1 ag reconf: inactive; HEK293 Ca flux: inactive; HEK293 Ca counter: inactive; HEK293 Ca cntr2: inactive

Results for O=C(NCCCO)c1ccc2[nH]c3c(c2c1)CCCC3 ?
RGS4 act: inactive; MrgX1 antagonist: inactive; MrgX1 allo act: inactive; RGS4 block: inactive; MrgX1 agonist: inactive

How did O=C(CCc1ccccc1)N=C1SC2CS(=O)(=O)CC2N1c1ccccc1F (stereo not drawn) do in these assays?
RGS4 act: inactive; MrgX1 antagonist: inactive; MrgX1 allo act: inactive; RGS4 block: inactive; MrgX1 agonist: inactive

How did Cc1cc2nc(/C=C/c3nc4cc(C)c(C)cc4[nH]3)[nH]c2cc1C do in these assays?
RGS4 act: inactive; MrgX1 antagonist: inactive; MrgX1 allo act: inactive; RGS4 block: inactive; MrgX1 agonist: inactive

How did CCOC(=O)NC(=O)CSc1nc(-c2ccc(C)c(C)c2)cn1-c1ccccc1 do in these assays?
RGS4 act: inactive; MrgX1 antagonist: inactive; MrgX1 allo act: inactive; RGS4 block: inactive; MrgX1 agonist: inactive

How did CC(C)c1ccc(N2C(=NC(=O)C3CCCO3)SC3CS(=O)(=O)CC32)cc1 (stereo not drawn) do in these assays?
RGS4 act: inactive; MrgX1 antagonist: inactive; MrgX1 allo act: inactive; RGS4 block: inactive; MrgX1 agonist: inactive

Results for COc1ccc(CCN2C(=O)CS/C2=N\NC(=O)c2cccs2)cc1OC ?
RGS4 act: inactive; MrgX1 antagonist: inactive; MrgX1 allo act: inactive; RGS4 block: inactive; MrgX1 agonist: inactive

What do the screens show for `NC(=O)Cn1ccc(O)c(Cc2ccc(Cl)cc2Cl)c1=O`?
RGS4 act: inactive; MrgX1 antagonist: inactive; MrgX1 allo act: inactive; RGS4 block: inactive; MrgX1 agonist: inactive

How did ClCc1nc2ccccc2c2ccccc12 do in these assays?
RGS4 act: inactive; MrgX1 antagonist: inactive; MrgX1 allo act: inactive; RGS4 block: inactive; MrgX1 agonist: 44; MrgX1 ag reconf: 88%; HEK293 Ca flux: inactive; HEK293 Ca counter: inactive; HEK293 Ca cntr2: inactive
